Measurements published in ChEMBL document CHEMBL1122847, “Antitrichomonal activity of mesoionic thiazolo[3,2-a]pyridines” (1985).
Converted amounts (≈) assume the structure as drawn.

Tests used:
[1] = test system: Cricetinae gen. sp.; assay: Value is expressed as the ratio of (Tritrichomonas foetus) animals cured / total number(5) infected at day 1 post treatment after 4 days of treatment; type: functional, Cricetulus griseus
Method in brief: (§1)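 From day 3 postinfection, animals got one daily intravaginal 2% (w/w) propylene glycol cream dose plus two daily sc suspension doses (100 mg/kg) for 4 days. Vaginal washings (Kupferberg's medium) were taken days 1 and 4 posttreatment and checked microscopically for viable parasites.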

[2] = test system: Tritrichomonas suis; assay: The minimum lethal concentration (MLC) against Trichomonas foetus; type: functional
Method in brief: (§2)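 Broth microdilution in Kupferberg's medium (pH 7.2); compounds serially diluted 200–0.2 µg/mL in duplicate; each well inoculated with T. foetus at 15 parasites/mm3 in broth, overlaid with sterile mineral oil; 30 °C for 48 h; wells examined microscopically for viable parasites; MLC = lowest concentration without viable parasites; single values reflect consistent duplicate end points.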

[3] = organism: Mesocricetus auratus; assay: Value is expressed as the ratio of (Tritrichomonas foetus) animals cured / total number(5) infected at day 4 post treatment after 4 days of treatment
[4] = test system: Cricetinae gen. sp.; assay: Value is expressed as the ratio of (Tritrichomonas foetus infected) animals cured / total number(5) infected at day 1 post treatment after 4 days of treatment; type: functional, Cricetulus griseus; method in brief: as §1
[5] = test system: Cricetinae gen. sp.; assay: Value is expressed as the ratio of (Tritrichomonas foetus infected) animals cured / total number(5) infected at day 4 post treatment after 4 days of treatment; type: functional, Cricetulus griseus; method in brief: as §1
[6] = test system: Tritrichomonas suis; assay: The minimum lethal concentration (MLC) is determined in Trichomonas foetus; type: functional; method in brief: as §2
[7] = organism: Mesocricetus auratus; assay: Value is expressed as the ratio of (Tritrichomonas foetus infected) animals cured / total number(15) infected at day 1 post treatment after 4 days of treatment
[8] = organism: Mesocricetus auratus; assay: Value is expressed as the ratio of (Tritrichomonas foetus infected) animals cured / total number(15) infected at day 4 post treatment after 4 days of treatment

With `[O-]c1c(-c2cccnc2)sc2cccc[n+]12` as the molecule, how does the Activity [1] read?
The Activity was 0.

And the MLC [2]?
Its MLC is 12.5 µg/mL (≈ 54.8 µM).

What about the Activity [3] of the same molecule?
Its Activity is 0.

For `[O-]c1c(-c2ccc(Cl)cc2)sc2cccc[n+]12`, which Activity [1] is on record?
Its Activity is 0.

And the MLC [2]?
Its MLC is 25 µg/mL (≈ 95.5 µM).

And the Activity [3]?
Its Activity is 0.

`Nc1ccccc1-c1sc2cccc[n+]2c1[O-]` was tested. Which MLC [2] did it give?
The MLC was 3.12 µg/mL (≈ 12.9 µM).

With `CC(C)(C)c1ccc(-c2sc3cccc[n+]3c2[O-])cc1` as the molecule, how does the MLC [2] read?
Its MLC is 25 µg/mL (≈ 88.2 µM).

`[O-]c1c(-c2ccccc2)sc2c(O)ccc[n+]12` was tested. Which MLC [2] did it give?
The MLC was >200 µg/mL.

Which results are given for `COc1ccc(-c2sc3cccc[n+]3c2[O-])cc1`?
Activity [1]: 0; MLC [2]: 6.25 µg/mL (≈ 24.3 µM); Activity [3]: 0

How did the Activity [1] turn out when `Cc1ccc(-c2sc3cccc[n+]3c2[O-])cc1` was run?
Its Activity is 0.

What about the MLC [2] of the same molecule?
The MLC was 12.5 µg/mL (≈ 51.8 µM).

What about the Activity [3] of the same molecule?
Its Activity is 0.

With `O=[N+]([O-])c1ccc2sc(-c3ccccc3)c([O-])[n+]2c1` as the molecule, how does the MLC [2] read?
Its MLC is 200 µg/mL (≈ 735 µM).

How did the MLC [2] turn out when `O=[N+]([O-])c1ccc(-c2sc3cccc[n+]3c2[O-])cc1` was run?
Its MLC is >200 µg/mL.

`Cc1cccc2sc(-c3ccccc3)c([O-])[n+]12` was tested. Which MLC [2] did it give?
Its MLC is >200 µg/mL.

With `[O-]c1c(-c2ccccc2)sc2nccc[n+]12` as the molecule, how does the MLC [2] read?
Its MLC is >200 µg/mL.

Which Activity [1] does the source give for `O=[N+]([O-])c1ccc[n+]2c([O-])c(-c3ccccc3)sc12` here?
The Activity was 0.

And the MLC [2]?
Its MLC is 0.8 µg/mL (≈ 2.94 µM).

What about the Activity [3] of the same molecule?
The Activity was 0.

For `[O-]c1c(-c2ccccc2)sc2sc3ccccc3[n+]12`, which MLC [2] is on record?
Its MLC is >200 µg/mL.

`O=[N+]([O-])c1cccc(-c2sc3cccc[n+]3c2[O-])c1` was tested. Which MLC [2] did it give?
Its MLC is >200 µg/mL.

For `[S-]c1c(-c2ccc(Cl)cc2)sc2cccc[n+]12`, which MLC [2] is on record?
Its MLC is >200 µg/mL.

With `[O-]c1c(-c2ccccn2)sc2cccc[n+]12` as the molecule, how does the Activity [1] read?
The Activity was 1.

What about the MLC [2] of the same molecule?
The MLC was 25 µg/mL (≈ 110 µM).

What about the Activity [3] of the same molecule?
The Activity was 0.

Which Activity [4] does the source give for `CCOC(=O)C(Sc1ccccn1)c1ccccc1` (stereo unspecified) here?
Its Activity is 0.

What about the Activity [5] of the same molecule?
The Activity was 0.

What about the MLC [2] of the same molecule?
The MLC was >200 µg/mL.

Which results are given for `[O-]c1c(-c2ccccc2Cl)sc2cccc[n+]12`?
Activity [1]: 0; MLC [2]: 100 µg/mL (≈ 382 µM); Activity [3]: 0

For `[S-]c1c(-c2ccccc2)sc2cccc[n+]12`, which MLC [2] is on record?
Its MLC is >200 µg/mL.

Which Activity [1] does the source give for `Nc1ccc(-c2sc3cccc[n+]3c2[O-])cc1` here?
The Activity was 0.

And the MLC [2]?
Its MLC is 1.6 µg/mL (≈ 6.6 µM).

What about the Activity [3] of the same molecule?
The Activity was 0.

With `Nc1ccc[n+]2c([O-])c(-c3ccccc3)sc12` as the molecule, how does the MLC [2] read?
Its MLC is 200 µg/mL (≈ 825 µM).

For `[O-]c1c(-c2ccccc2)sc2ccc3ccccc3[n+]12`, which MLC [2] is on record?
Its MLC is >200 µg/mL.

How did the MLC [2] turn out when `O=[N+]([O-])c1ccccc1-c1sc2cccc[n+]2c1[O-]` was run?
The MLC was 25 µg/mL (≈ 91.8 µM).

`CN(C)c1ccc(-c2sc3cccc[n+]3c2[O-])cc1` was tested. Which Activity [1] did it give?
Its Activity is 0.

And the MLC [2]?
Its MLC is 0.8 µg/mL (≈ 2.96 µM).

What about the Activity [3] of the same molecule?
The Activity was 0.

`O=C([N-]c1c(-c2ccccc2)sc2cccc[n+]12)c1ccccc1` was tested. Which MLC [2] did it give?
Its MLC is >200 µg/mL.

Which MLC [2] does the source give for `[O-]c1c(Sc2ccc(Cl)cc2)sc2cccc[n+]12` here?
Its MLC is >200 µg/mL.

With `[O-]c1c(/C=C/c2ccccc2)sc2cccc[n+]12` as the molecule, how does the MLC [2] read?
Its MLC is 200 µg/mL (≈ 789 µM).

What does the source list for `[O-]c1c(-c2ccncc2)sc2cccc[n+]12`?
Activity [1]: 4; MLC [2]: 50 µg/mL (≈ 219 µM); Activity [3]: 0

With `COc1ccc(-c2sc3cccc[n+]3c2[S-])cc1` as the molecule, how does the MLC [2] read?
Its MLC is >200 µg/mL.

For `O=C([O-])C(Sc1ccccn1)c1ccccc1.[Na+]` (stereo unspecified), which Activity [4] is on record?
The Activity was 0.

And the Activity [5]?
The Activity was 0.

And the MLC [2]?
The MLC was >200 µg/mL.

Which Activity [1] does the source give for `[O-]c1c(-c2ccccc2)sc2cccc[n+]12` here?
The Activity was 0.

And the MLC [2]?
Its MLC is 12.5 µg/mL (≈ 55 µM).

And the Activity [3]?
The Activity was 0.

How did the Activity [1] turn out when `[O-]c1c(-c2ccccc2)oc2cccc[n+]12` was run?
Its Activity is 0.

And the MLC [2]?
The MLC was >200 µg/mL.

And the Activity [3]?
The Activity was 0.

For `OC1=C(c2ccccc2)SC(c2ccccc2)N1c1ccccc1` (stereo unspecified), which MLC [6] is on record?
Its MLC is >200 µg/mL.

For `Nc1cccc(-c2sc3cccc[n+]3c2[O-])c1`, which MLC [2] is on record?
Its MLC is 12.5 µg/mL (≈ 51.6 µM).

With `Nc1ccc2sc(-c3ccccc3)c([O-])[n+]2c1` as the molecule, how does the MLC [2] read?
The MLC was 100 µg/mL (≈ 413 µM).

With `CC(=O)Nc1ccc(-c2sc3cccc[n+]3c2[O-])cc1` as the molecule, how does the MLC [2] read?
Its MLC is >200 µg/mL.

How did the MLC [2] turn out when `CC(=O)Nc1cccc(-c2sc3cccc[n+]3c2[O-])c1` was run?
Its MLC is 200 µg/mL (≈ 703 µM).

`CC(=O)[N-]c1c(-c2ccccc2)sc2cccc[n+]12` was tested. Which MLC [2] did it give?
Its MLC is >200 µg/mL.

For `Cc1cc[n+]2c([O-])c(-c3ccccc3)sc2c1`, which MLC [2] is on record?
The MLC was 200 µg/mL (≈ 829 µM).

`[O-]c1c(-c2ccccc2)sc2cncc[n+]12` was tested. Which MLC [2] did it give?
Its MLC is >200 µg/mL.

How did the MLC [2] turn out when `Br.[NH-]c1c(-c2ccccc2)sc2cccc[n+]12` was run?
The MLC was >200 µg/mL.

For `Cc1ncc([N+](=O)[O-])n1CCO` [METRONIDAZOLE], which Activity [7] is on record?
Its Activity is 15.

And the Activity [8]?
The Activity was 15.
